Results published in ChEMBL document CHEMBL1122794, “[(Arylcarbonyl)oxy]propanolamines. 1. Novel beta-blockers with ultrashort duration of action” (J Med Chem, 1984).

Assays:
[1] = biological target: T1, Adrenergic receptor beta (Homo sapiens, UniProt P08588+P07550+P13945); assay: In Vitro inhibition of the beta adrenergic receptor in guinea pig atria; type: tissue-based, Cavia porcellus; conditions: target entry is the homologue from another species
[2] = Stability at pH 7.4 and 37 degree Celsius (after 18 h); type: physicochemical; conditions: buffer
Procedure, shortened: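 Chemical stability was tested in pH 7.4 buffer at 37 °C. The percentage of parent compound remaining after 18 h of incubation was recorded.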

[3] = biological target: T1, Adrenergic receptor beta; assay: In vitro blocking of beta adrenergic receptor in guinea pig trachea; type: tissue-based, Cavia porcellus; conditions: target entry is the homologue from another species
[4] = Selectivity determined by expression 10[pA2(atria) - pA2 (trachea)] in guinea pig; type: functional, Cavia porcellus
[5] = t1/2 in canine liver; type: ADME, Canis lupus familiaris; conditions: dog
[6] = Time in which 1/2 of the initial amount disappeared in human blood.; type: ADME, organism-based
Procedure, shortened: (§1)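 1 mL of solution containing 50 µg of compound was added to 1 mL of dog or human whole blood, or to 1 mL of 33% (w/v) canine liver homogenate. They were assayed by HPLC on a phenyl column with 60% acetonitrile/40% 0.05 M sodium phosphate (pH 6.6) and UV detection. Half-life was read graphically from concentration versus time.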

[7] = T1/2 in canine blood; type: ADME, […], Canis lupus familiaris; conditions: dog; procedure, shortened: as §1
[8] = organism: Canis familiaris; assay: Time taken for 80% recovery at a dose of 59 microg (3-h infusion period); type: functional, organism-based; conditions: Canis lupus familiaris
Procedure, shortened: (§2)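 After the infusion ended, the time to 80% recovery of the blockade was recorded as duration of action. The listed dose is the average amount infused per minute over the 3-h period, in µg/(kg min).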

[9] = organism: Canis familiaris; assay: Time taken for 80% recovery at a dose of 123 microg (3-h infusion period); type: functional, organism-based; conditions: Canis lupus familiaris
[10] = biological target: Beta-2 adrenergic receptor (Cavia porcellus) (UniProt Q8K4Z4); assay: In Vitro evaluation for […] selectivity in guinea pig
Chain of Beta-2 adrenergic receptor (Cavia porcellus) (Q8K4Z4 whole entry, looked up): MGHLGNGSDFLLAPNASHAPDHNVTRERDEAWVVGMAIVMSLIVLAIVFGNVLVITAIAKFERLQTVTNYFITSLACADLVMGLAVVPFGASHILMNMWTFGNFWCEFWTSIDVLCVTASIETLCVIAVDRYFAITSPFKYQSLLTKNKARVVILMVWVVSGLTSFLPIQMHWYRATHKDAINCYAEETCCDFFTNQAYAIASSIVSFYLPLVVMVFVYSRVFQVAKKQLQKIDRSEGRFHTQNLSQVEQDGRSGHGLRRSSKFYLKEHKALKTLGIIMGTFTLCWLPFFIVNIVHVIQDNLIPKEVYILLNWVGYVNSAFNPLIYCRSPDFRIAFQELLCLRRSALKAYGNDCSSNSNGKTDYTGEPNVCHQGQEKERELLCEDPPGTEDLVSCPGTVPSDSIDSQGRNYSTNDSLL
Procedure, shortened: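 Selectivity index calculated as 10^[pA2(atria) − pA2(trachea)] from pA2 values measured in isolated guinea pig atria and trachea. A minus sign denotes β2 selectivity.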

[11] = organism: Canis familiaris; assay: Time taken for 80% recovery at a dose of 28 microg (3-h infusion period); type: functional, organism-based; conditions: Canis lupus familiaris
[12] = organism: Canis familiaris; assay: Time taken for 80% recovery at a dose of 7 microg (3-h infusion period); type: functional, organism-based; conditions: Canis lupus familiaris; procedure, shortened: as §2
[13] = organism: Canis familiaris; assay: Percent inhibition of isoproterenol induced tachycardia at a dose of 7 microg (3-h infusion period); type: functional, Canis lupus familiaris
[14] = organism: Canis familiaris; assay: Time taken for 80% recovery at a dose of 121 microg (3-h infusion period) / 88 kg min (40-min infusion model); type: functional, organism-based; conditions: Canis lupus familiaris

Structure (SMILES)	pA2 [1]	pA2 [3]	Selectivity [4]	half-life [5] [min]	half-life [7] [min]	other results
O=C(Cc1ccccc1)NCCNCC(O)COC(=O)c1ccccc1F (stereo not drawn)	< 6	–	–	–	–	–
Cc1ccccc1C(=O)OCC(O)CNC(C)(C)C (stereo not drawn)	7.3	7.9	-4	> 180	> 180	remaining at 18 h [2]: 100%; half-life [6]: > 180 min
COc1ccc(CCNCC(O)COC(=O)c2ccc(F)cc2)cc1OC (stereo not drawn)	7	6.7	2	–	–	Recovery time [8]: > 60 min
CC(C)NCC(O)COC(=O)c1ccc2c(c1)OCO2 (stereo not drawn)	6.9	–	–	29	–	Recovery time [9]: 50 min
CC(C)(C)NCC(O)COC(=O)c1cccc2ccccc12 (stereo not drawn)	6.8	7.4	-4	> 180	> 180	–
CC(C)(C)NCC(O)COC(=O)c1ccc(N)cc1 (stereo not drawn)	7	7	1	–	–	–
CC(=O)Nc1cccc(C(=O)OCC(O)CNC(C)C)c1 (stereo not drawn)	6.1	6.4	-2	–	–	–
COc1ccc(CCNCC(O)C(=O)Oc2ccccc2)cc1OC (stereo not drawn)	5.9	5.9	–	–	–	Selectivity [10]: 1
CC(C)(C)NCC(O)COC(=O)c1ccc2c(c1)OCO2 (stereo not drawn)	6.9	–	–	–	–	Recovery time [11]: > 60 min
CNC(=O)NCC(C)(C)NCC(O)COC(=O)c1ccccc1F (stereo not drawn)	6.5	8.1	-39	5	12	–
CC(C)NCC(O)COC(=O)c1ccc(OCc2ccccc2)cc1 (stereo not drawn)	< 6	–	–	–	–	–
CC(C)(C)NCC(O)COC(=O)c1ccncc1 (stereo not drawn)	5.3	–	–	–	–	–
CC(C)C(=O)NCCNCC(O)COC(=O)c1ccccc1F (stereo not drawn)	6.1	–	–	–	–	–
Cc1cccc(C(=O)OCC(O)CNC(C)(C)C)c1 (stereo not drawn)	7	7.3	-2	–	–	–
CCC(C)(C)NCC(O)COC(=O)c1ccccc1F (stereo not drawn)	6.7	7.7	-5	12	6	–
Cc1cc(N)ccc1C(=O)OCC(O)CNC(C)(C)C (stereo not drawn)	7.8	8.4	-4	–	–	–

Structure (SMILES)	pA2 [1]	pA2 [3]	Selectivity [4]	half-life [5] [min]	half-life [7] [min]	other results
CC(C)(C)NCC(O)COC(=O)c1ccc([N+](=O)[O-])cc1 (stereo not drawn)	6.1	–	–	> 180	> 180	half-life [6]: 5.5 min
CC(C)(C)NCC(O)COC(=O)Cc1ccccc1 (stereo not drawn)	5.6	–	–	–	16	half-life [6]: 6.3 min
CC(C)(C)NCC(O)COC(=O)c1cccc(O)c1 (stereo not drawn)	7.4	7.6	-2	62	119	Recovery time [12]: 25 min; Inhibition [13]: 56%
COc1ccc(CCNCC(O)COC(=O)c2ccccc2Cl)cc1OC (stereo not drawn)	7.8	7.5	2	–	–	remaining at 18 h [2]: 59%
Cc1ccccc1OCC(O)CNC(C)C (stereo not drawn)	8.6	8.2	3	–	–	–
CC(C)(C)NCC(O)COC(=O)c1cccc(OCc2ccccc2)c1 (stereo not drawn)	–	–	–	> 180	> 180	–
COc1ccc(CCNCC(O)C(=O)Oc2ccccc2C)cc1OC (stereo not drawn)	5.9	–	–	–	–	–
COc1ccc(CCNCC(O)COC(=O)c2ccccc2)cc1OC (stereo not drawn)	7	6.3	5	–	–	Recovery time [14]: 29 min
Cc1ccc(C(=O)OCC(O)CNC(C)C)cc1 (stereo not drawn)	6.8	6.8	1	10.4	67	half-life [6]: 6 min
CC(C)(C)NCC(O)COC(=O)C1CCCC1 (stereo not drawn)	5.3	–	–	–	–	–
CN(C)S(=O)(=O)NCC(C)(C)NCC(O)COC(=O)c1ccccc1F (stereo not drawn)	7.4	7.5	1	–	–	–
CC(C)NCC(O)COC(=O)c1cccc(F)c1 (stereo not drawn)	–	–	–	11	52	half-life [6]: 8 min
CNCC(O)COC(=O)c1ccc2c(c1)OCO2 (stereo not drawn)	5.3	–	–	–	–	–
C=CCOc1ccccc1C(=O)OCC(O)CNC(C)C (stereo not drawn)	6.4	6.2	-2	–	–	–
Cc1cccc(C(=O)OCC(O)CNC(C)C)c1 (stereo not drawn)	6.8	7.3	-3	–	–	–
